Measurements taken from ChEMBL document CHEMBL1147533, “Highly diastereoselective inverse electron demand (IED) Diels-Alder reaction mediated by chiral salen-AlCl complex: the first, target-oriented synthesis of pyranoquinolines as potential antibacterial agents” (Bioorg Med Chem Lett, 2004).

What was measured:
Type in all cases: functional, organism-based
Escherichia coli [1] = assay: In vitro antibacterial activity against Escherichia coli at a concentration of 2 mg/mL; - indicates No activity
Procedure, shortened: (§1)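 Five microlitres of compound stock (about 0.2 mg) combined with bacterial suspension in Tris-buffered saline (0.8 OD at 580 nm). Mixture incubated 14 h at 14 °C, then plated on TCBS agar (thiosulphate–citrate–bile salt–sucrose) to read bactericidal activity.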

Pseudomonas sp. [2] = assay: In vitro antibacterial activity against Pseudomonas species at a concentration of 2 mg/mL; - indicates No activity; procedure, shortened: as §1
Vibrio fluvialis [3] = assay: In vitro antibacterial activity against Vibrio fluvialis at a concentration of 2 mg/mL; - indicates No activity; procedure, shortened: as §1
Vibrio mimicus [4] = assay: In vitro antibacterial activity against Vibrio mimicus at a concentration of 2 mg/mL; - indicates No activity; procedure, shortened: as §1
Vibrio vulnificus [5] = assay: In vitro antibacterial activity against Vibrio vulnificus at a concentration of 2 mg/mL; - indicates No activity; procedure, shortened: as §1
Vibrio parahaemolyticus [6] = assay: In vitro antibacterial activity against Vibrio parahaemolyticus at a concentration of 2 mg/mL; - indicates No activity; procedure, shortened: as §1
Vibrio anguillarum [7] = assay: In vitro antibacterial activity against Vibrio anguillarum at a concentration of 2 mg/mL; - indicates No activity; procedure, shortened: as §1
Vibrio alginolyticus [8] = assay: In vitro antibacterial activity against Vibrio alginolyticus at a concentration of 2 mg/mL; - indicates No activity; procedure, shortened: as §1
Escherichia coli [9] = assay: In vitro antibacterial activity against Escherichia coli in test 1; ++ indicates mild activity; procedure, shortened: as §1
Escherichia coli [10] = assay: In vitro antibacterial activity against Escherichia coli in test 2; ++ indicates mild activity; procedure, shortened: as §1
Vibrio fluvialis [11] = assay: In vitro antibacterial activity against Vibrio fluvialis in test 1; - indicates No activity; procedure, shortened: as §1
Vibrio fluvialis [12] = assay: In vitro antibacterial activity against Vibrio fluvialis in test 2; - indicates No activity; procedure, shortened: as §1
Escherichia coli [13] = assay: In vitro antibacterial activity of (50:50%) of compounds against Escherichia coli at a concentration of 2 mg/mL; - indicates No activity; procedure, shortened: as §1
Escherichia coli [14] = assay: n vitro antibacterial activity of (25:50%) of compounds against Escherichia coli at a concentration of 2 mg/mL; + indicates No activity; procedure, shortened: as §1
Pseudomonas sp. [15] = assay: In vitro antibacterial activity of (50:50%) of compounds against Pseudomonas species at a concentration of 2 mg/mL; - indicates No activity; procedure, shortened: as §1
Pseudomonas sp. [16] = assay: n vitro antibacterial activity of (25:50%) of compounds against Pseudomonas species at a concentration of 2 mg/mL; + indicates No activity; procedure, shortened: as §1
Vibrio fluvialis [17] = assay: In vitro antibacterial activity of (50:50%) of compounds against Vibrio fluvialis at a concentration of 2 mg/mL; - indicates No activity; procedure, shortened: as §1
Vibrio fluvialis [18] = assay: n vitro antibacterial activity of (25:50%) of compounds against Vibrio fluvialis at a concentration of 2 mg/mL; + indicates No activity; procedure, shortened: as §1
Vibrio mimicus [19] = assay: In vitro antibacterial activity of (50:50%) of compounds against Vibrio mimicus at a concentration of 2 mg/mL; - indicates No activity; procedure, shortened: as §1
Vibrio mimicus [20] = assay: n vitro antibacterial activity of (25:50%) of compounds against Vibrio mimicus at a concentration of 2 mg/mL; + indicates No activity; procedure, shortened: as §1
Vibrio parahaemolyticus [21] = assay: In vitro antibacterial activity of (50:50%) of compounds against Vibrio parahaemolyticus at a concentration of 2 mg/mL; - indicates No activity; procedure, shortened: as §1
Vibrio parahaemolyticus [22] = assay: n vitro antibacterial activity of (25:50%) of compounds against Vibrio parahaemolyticus at a concentration of 2 mg/mL; + indicates No activity; procedure, shortened: as §1
Vibrio vulnificus [23] = assay: In vitro antibacterial activity of (50:50%) of compounds against Vibrio vulnificus at a concentration of 2 mg/mL; - indicates No activity; procedure, shortened: as §1
Vibrio vulnificus [24] = assay: n vitro antibacterial activity of (25:50%) of compounds against Vibrio vulnificus at a concentration of 2 mg/mL; + indicates No activity; procedure, shortened: as §1
Vibrio alginolyticus [25] = assay: In vitro antibacterial activity of (50:50%) of compounds against Vibrio alginolyticus at a concentration of 2 mg/mL; - indicates No activity; procedure, shortened: as §1
Vibrio anguillarum [26] = assay: In vitro antibacterial activity of (50:50%) of compounds against Vibrio anguillarum at a concentration of 2 mg/mL; - indicates No activity; procedure, shortened: as §1
Vibrio anguillarum [27] = assay: n vitro antibacterial activity of (25:50%) of compounds against Vibrio anguillarum at a concentration of 2 mg/mL; + indicates No activity; procedure, shortened: as §1
Vibrio alginolyticus [28] = assay: n vitro antibacterial activity of (25:50%) of compounds against Vibrio alginolyticus at a concentration of 2 mg/mL; + indicates No activity; procedure, shortened: as §1

With `c1ccc([C@@H]2Nc3ccccc3[C@@H]3OCCC[C@H]23)cc1` the Activity (Escherichia coli [1]) was “Not toxic”, the Activity (Pseudomonas sp. [2]) was “Not toxic” and the Activity (Vibrio fluvialis [3]) was “Not toxic”. The Activity (Vibrio mimicus [4]) was “Not toxic”, the Activity (Vibrio vulnificus [5]) was “Not toxic” and the Activity (Vibrio parahaemolyticus [6]) was “Not toxic”. For the same molecule, the Activity (Vibrio anguillarum [7]) was “Not toxic” and the Activity (Vibrio alginolyticus [8]) was “Not toxic”.

For `c1ccc([C@H]2Nc3ccccc3[C@@H]3OCCC[C@H]23)cc1`, the Activity (Escherichia coli [9]) was “mild activity”, the Activity (Escherichia coli [10]) was “mild activity” and the Activity (Vibrio fluvialis [11]) was “Not toxic”. For the same molecule, the Activity (Vibrio fluvialis [12]) was “Not toxic”.

`c1ccc([C@@H]2Nc3ccccc3[C@@H]3OCCC[C@H]23)cc1.c1ccc([C@H]2Nc3ccccc3[C@@H]3OCCC[C@H]23)cc1` was tested, and the Activity (Escherichia coli [13]) was “Not toxic”, the Activity (Escherichia coli [14]) was “No activity” and the Activity (Pseudomonas sp. [15]) was “Not toxic”. The Activity (Pseudomonas sp. [16]) was “No activity”, the Activity (Vibrio fluvialis [17]) was “Not toxic” and the Activity (Vibrio fluvialis [18]) was “No activity”. The Activity (Vibrio mimicus [19]) was “Not toxic”, the Activity (Vibrio mimicus [20]) was “No activity” and the Activity (Vibrio parahaemolyticus [21]) was “Not toxic”. The Activity (Vibrio parahaemolyticus [22]) was “No activity”, the Activity (Vibrio vulnificus [23]) was “Not toxic” and the Activity (Vibrio vulnificus [24]) was “No activity”. The Activity (Vibrio alginolyticus [25]) was “Not toxic”, the Activity (Vibrio anguillarum [26]) was “Not toxic” and the Activity (Vibrio anguillarum [27]) was “No activity”. For the same molecule, the Activity (Vibrio alginolyticus [28]) was “No activity”.
